Published values collected from several papers.
Lines come from different studies, so protocols differ.
Target: Mitogen-activated protein kinase kinase kinase 12 (MAP3K12, Homo sapiens, UniProt Q12852)
Sequence (Q12852 1-859, as in one of the studies): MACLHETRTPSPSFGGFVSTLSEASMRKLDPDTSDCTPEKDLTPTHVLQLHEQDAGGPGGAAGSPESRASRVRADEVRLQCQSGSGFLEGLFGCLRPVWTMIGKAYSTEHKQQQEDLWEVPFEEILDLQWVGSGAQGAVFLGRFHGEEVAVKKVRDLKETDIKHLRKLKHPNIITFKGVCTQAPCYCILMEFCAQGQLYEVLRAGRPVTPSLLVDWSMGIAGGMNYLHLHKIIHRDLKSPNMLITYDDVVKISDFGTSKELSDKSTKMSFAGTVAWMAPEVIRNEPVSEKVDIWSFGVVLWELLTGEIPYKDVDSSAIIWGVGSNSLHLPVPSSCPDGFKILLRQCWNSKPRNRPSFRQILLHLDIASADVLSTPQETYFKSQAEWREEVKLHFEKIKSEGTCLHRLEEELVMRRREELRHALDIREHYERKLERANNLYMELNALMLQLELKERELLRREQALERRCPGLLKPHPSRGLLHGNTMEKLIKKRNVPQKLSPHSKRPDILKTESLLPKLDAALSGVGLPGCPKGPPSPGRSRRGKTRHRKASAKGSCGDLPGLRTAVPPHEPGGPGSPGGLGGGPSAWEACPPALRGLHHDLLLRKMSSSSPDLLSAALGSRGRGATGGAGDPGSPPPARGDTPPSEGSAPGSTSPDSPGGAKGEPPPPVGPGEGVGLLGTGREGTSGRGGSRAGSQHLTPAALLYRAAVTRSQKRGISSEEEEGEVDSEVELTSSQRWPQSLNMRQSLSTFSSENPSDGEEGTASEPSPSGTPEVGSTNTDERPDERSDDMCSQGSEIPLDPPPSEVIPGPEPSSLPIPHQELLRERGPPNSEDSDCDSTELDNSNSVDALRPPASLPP

Compound	observed	mode	method	concentration	quantity	value
COc1ccc2cc(OCC3(C(=O)O)CN(C(=O)c4ccc(F)cc4)C3)ccc2c1	cell-free assay		competition with immobilised ligand	1 µM	remaining binding	97%
Cc1ccc(C(=O)Nc2ccc(CN3CCN(C)CC3)c(C(F)(F)F)c2)cc1C#Cc1cnc2cccnn12	enzyme activity	inhibitor		23.5 nM	remaining activity	76%
Nc1ncnc2occ(-c3ccc(NC(=O)Nc4cc(C(F)(F)F)ccc4F)cc3)c12	cell-free assay	inhibitor		20 µM	remaining signal	17%
CC/C(=N\NC(=O)NCc1cccc(O)c1)c1ccc(O)c(C)c1O	enzyme activity	inhibitor		0.1 µM	inhibition	0.4%
O=C(Nc1cnn(-c2csc(C(=O)NC3COC3)c2)c1)Nc1ccccc1Cl	enzyme activity	inhibitor		5 µM	remaining activity	96.5%
O=C(Nc1cccnn1)N1CCC(=Cc2cccc(Oc3ccc(C(F)(F)F)cn3)c2)CC1	cell-free assay		competition with immobilised ligand	1 µM	remaining binding	100%
COc1ccnn2ncc(-c3ccnc(N(C)C)n3)c12	binding			1 µM	remaining binding	97%
O=C(Nc1cnn(-c2csc(C(=O)NC3COC3)c2)c1)Nc1c(F)cccc1Cl	enzyme activity	inhibitor		5 µM	remaining activity	82.2%
N[C@@H]1CCN(c2nccc(-c3cnn4ncccc34)n2)C1	binding			1 µM	remaining binding	100%
CC(C)(O)[C@H]1CC[C@H](Nc2ccc3ncc(-c4cccc(C(F)(F)F)c4)n3n2)CC1	enzyme activity	inhibitor		1 µM	remaining activity	73%
